Laboratory results taken from ChEMBL document CHEMBL1938383, “Novel 5- and 6-subtituted benzothiazoles with improved physicochemical properties: potent S1P₁ agonists with in vivo lymphocyte-depleting activity” (Bioorg Med Chem Lett, 2012).

Legend:
[1] = biological target: T1, Sphingosine 1-phosphate receptor 3 (Homo sapiens, UniProt Q99500); test: Agonist activity at human S1P3 receptor expressed in CHO cells coexpressing Gq/i5 protein by calcium flux assay; type: functional, cell-based
Outline: (§1)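 Ca²⁺ flux read-out in CHO cells stably co-expressing human S1P3 and chimeric Gq/i5 G-protein.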

Rattus norvegicus [2] = test: Immunosuppressive activity in Lewis rat assessed as reduction of circulating lymphocytes at 1 mg/kg, po after 24 hrs; type: functional; set-up: scale not given: the % may be the effect or the level left
[3] = biological target: T2, Sphingosine 1-phosphate receptor 1 (Homo sapiens, UniProt P21453); test: Agonist activity at human S1P1 receptor expressed in U20S cells coexpressing eGFP assessed as receptor internalization after 1 hr by microscopy analysis; type: functional, cell-based, U2OS
Outline: (§2)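 hS1P1–eGFP U2OS cells held in serum-free medium 2 h, then exposed to compound 1 h at 37 °C. Cells fixed in 4% formaldehyde, nuclei stained with Hoechst, imaged by automated microscopy. Potency and efficacy from GFP-containing endosomes per cell plotted against concentration. Efficacy expressed relative to 0.200 µM S1P.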

[4] = biological target: T2, Sphingosine 1-phosphate receptor 1; test: Agonist activity at human S1P1 receptor expressed in U20S cells coexpressing eGFP assessed as receptor internalization after 1 hr by microscopy analysis relative to S1P1; type: functional, cell-based; conditions: U2OS; outline: as §2
Homo sapiens = organism: Homo sapiens; test: Selectivity ratio of EC50 for human S1P3 receptor to EC50 for human S1P1 receptor
[5] = biological target: T1, Sphingosine 1-phosphate receptor 3; test: Agonist activity at human S1P3 receptor expressed in CHO cells coexpressing Gq/i5 protein by calcium flux assay relative to control; type: functional, cell-based; outline: as §1
Rattus norvegicus [6] = test: Immunosuppressive activity in Lewis rat assessed as reduction of circulating lymphocytes at 10 mg/kg, po after 4 hrs; type: functional; set-up: scale not given: the % may be the effect or the level left
Outline: (§3)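 Female Lewis rats (250 g, 6–8 wk), acclimatized ≥1 week, N = 5/group. Given vehicle (20% captisol in water) or 10 mg/kg compound in 20% captisol/water by oral gavage (10 mL/kg). Killed by CO₂ 4 h post-dose, blood taken by cardiac puncture. Total blood lymphocytes counted and total plasma concentration measured. Significance vs vehicle by ANOVA/Dunnett's test.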

[7] = Plasma concentration in Lewis rat at 10 mg/kg, po after 4 hrs; type: ADME, organism-based; set-up: dose 10 mg/kg, route oral; outline: as §3
[8] = Ratio of plasma concentration in Lewis rat at 10 mg/kg, po after 4 hrs to EC50 for human S1P1 receptor expressed in U20S cells; type: ADME, organism-based; set-up: dose 10 mg/kg, route oral; conditions: in vivo

T1 sequence (Q99500 whole entry): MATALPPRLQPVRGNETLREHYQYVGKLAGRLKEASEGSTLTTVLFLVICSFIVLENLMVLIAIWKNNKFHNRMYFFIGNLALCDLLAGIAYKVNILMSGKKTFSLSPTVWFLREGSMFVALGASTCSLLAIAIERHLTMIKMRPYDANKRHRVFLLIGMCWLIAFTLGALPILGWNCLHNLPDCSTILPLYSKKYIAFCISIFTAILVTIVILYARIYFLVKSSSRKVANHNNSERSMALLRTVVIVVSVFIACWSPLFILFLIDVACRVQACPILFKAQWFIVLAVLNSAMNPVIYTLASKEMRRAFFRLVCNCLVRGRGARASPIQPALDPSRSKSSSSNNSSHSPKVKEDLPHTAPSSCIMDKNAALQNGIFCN
T2 sequence (P21453 whole entry): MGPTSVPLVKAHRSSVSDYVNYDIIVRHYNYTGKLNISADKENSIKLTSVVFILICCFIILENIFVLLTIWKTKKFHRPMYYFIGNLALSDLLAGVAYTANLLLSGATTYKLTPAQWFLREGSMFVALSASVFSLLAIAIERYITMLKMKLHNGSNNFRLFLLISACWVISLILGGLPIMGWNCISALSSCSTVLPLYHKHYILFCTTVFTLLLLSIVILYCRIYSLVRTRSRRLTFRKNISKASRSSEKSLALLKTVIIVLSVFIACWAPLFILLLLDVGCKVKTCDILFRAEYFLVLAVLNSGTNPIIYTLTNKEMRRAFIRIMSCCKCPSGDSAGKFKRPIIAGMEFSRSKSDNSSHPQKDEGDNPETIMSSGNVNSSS

Compound | EC50 [1] [nM] | EC50 [3] [nM] | Efficacy [4] [%] | Efficacy [5] [%] | further results
O=C(O)C1CN(Cc2ccc(-c3nc4cc(Cc5ccccn5)ccc4s3)c(F)c2)C1 | > 25000 | 680 | 94 |  | Ratio EC50 (Homo sapiens): > 37
O=C(O)C1CN(Cc2ccc(-c3nc4ccc(Cc5ccccn5)cc4s3)c(F)c2)C1 | > 25000 | 1960 | 71 |  | 
O=C(O)C1CN(Cc2ccc(-c3nc4ccc(C5(c6ccccn6)CC5)cc4s3)c(F)c2)C1 | > 25000 | 240 | 90 |  | Ratio EC50 (Homo sapiens): > 105
O=C(c1ccc2nc(-c3ccc(CN4CC(C(=O)O)C4)cc3F)sc2c1)c1ccccn1 | > 25000 | 1300 | 50 |  | 
O=C(O)C1CN(Cc2ccc(-c3nc4ccc(C(=O)N5CCCCC5)cc4s3)c(F)c2)C1 | > 25000 | 1170 | 95 |  | 
O=C(O)C1CN(Cc2ccc(-c3nc4ccc(C(=O)N5CCCCCC5)cc4s3)c(F)c2)C1 | > 25000 | 2720 | 108 |  | 
O=C(O)C1CN(Cc2ccc(-c3nc4ccc(C(=O)N5CCCC5)cc4s3)c(F)c2)C1 | > 25000 | > 20000 |  |  | 
CC(c1ccc2sc(-c3ccc(CN4CC(C(=O)O)C4)cc3F)nc2c1)c1ccccn1 (racemic) | > 25000 | 2370 | 62 |  | 
CC(c1ccc2nc(-c3ccc(CN4CC(C(=O)O)C4)cc3F)sc2c1)c1ccccn1 (racemic) | > 25000 | 570 | 79 |  | 
CCC(c1ccc2nc(-c3ccc(CN4CC(C(=O)O)C4)cc3F)sc2c1)c1ccccn1 (single isomer, unassigned) [listing 2 of 2 here] |  |  | 95 | 82 | 
CCC(c1ccc2nc(-c3ccc(CN4CC(C(=O)O)C4)cc3F)sc2c1)c1ccccn1 (single isomer, unassigned; (+)) [listing 2 of 2 here] |  |  | 93 | 30 | 
CCC1SCCN1C(=O)c1ccc2nc(-c3ccc(CN4CC(C(=O)O)C4)cc3F)sc2c1 (single isomer, unassigned; (+)) [listing 2 of 2 here] |  |  | 107 | 82 | Ratio EC50 (Homo sapiens): 23
CCC1SCCN1C(=O)c1ccc2nc(-c3ccc(CN4CC(C(=O)O)C4)cc3F)sc2c1 (stereo in doubt; (-)-11f) [listing 2 of 2 here] |  |  | 106 | 36 | 

Further compounds by falling EC50 [1], results first:

EC50 [1] [nM] | EC50 [3] [nM] | Efficacy [4] [%] | Efficacy [5] [%] | Compound | further results
9750 | 520 |  |  | CCC(c1ccc2nc(-c3ccc(CN4CC(C(=O)O)C4)cc3F)sc2c1)c1ccccn1 (single isomer, unassigned; (+)) [listing 1 of 2 here] | 
7420 | 2710 | 110 | 21 | O=C(O)C1CN(Cc2ccc(-c3nc4ccc(C(=O)N5CCSC5)cc4s3)c(F)c2)C1 | 
6240 | 150 |  |  | CCC1SCCN1C(=O)c1ccc2nc(-c3ccc(CN4CC(C(=O)O)C4)cc3F)sc2c1 (stereo in doubt; (-)-11f) [listing 1 of 2 here] | Activity (Rattus norvegicus [6]): 24%; concentration at 4 h ([7]; Lewis, plasma): 130 nM
2680 | 430 | 80 | 72 | CC1(C)SCCN1C(=O)c1ccc2nc(-c3ccc(CN4CC(C(=O)O)C4)cc3F)sc2c1 | 
2060 | 100 |  |  | CCC(c1ccc2nc(-c3ccc(CN4CC(C(=O)O)C4)cc3F)sc2c1)c1ccccn1 (single isomer, unassigned) [listing 1 of 2 here] | 
2040 | 42 | 90 | 71 | CC1SCCN1C(=O)c1ccc2nc(-c3ccc(CN4CC(C(=O)O)C4)cc3F)sc2c1 (racemic) | 
1210 | 41 |  |  | O=C(O)C1CN(Cc2ccc(-c3nc4cc(Cc5ccccc5)ccc4s3)c(F)c2)C1 | Activity (Rattus norvegicus [2]): 58%
900 | 49 | 96 | 87 | CC(C)C1SCCN1C(=O)c1ccc2nc(-c3ccc(CN4CC(C(=O)O)C4)cc3F)sc2c1 (racemic) | 
888 | 2 |  |  | O=C(O)C1CN(Cc2ccc(-c3nc4ccc(C5(c6ccccc6)CC5)nc4s3)c(F)c2)C1 | 
390 | 17 |  |  | CCC1SCCN1C(=O)c1ccc2nc(-c3ccc(CN4CC(C(=O)O)C4)cc3F)sc2c1 (single isomer, unassigned; (+)) [listing 1 of 2 here] | Activity (Rattus norvegicus [6]): 55%; concentration ([7]; in vivo, 4 h): 190 nM; Ratio [8]: 10
